How the values were obtained:
Cytotoxicity assay = format: cell-based; details: human, HeLa cells
Method in brief: (§1)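 Where cells were clearly affected but the curve could not be fitted, the value was flagged. "n/a" marks no effect under the conditions tested.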

HeLa cells = test: Cytotoxicity assay; format: cell-based; details: under the conditions used
Method in brief: as §1

| Compound | IC50 at 72 h (Cytotoxicity assay) | cytotoxicity (in words) (HeLa cells) |
| --- | --- | --- |
| CC(=O)Nc1ccc(-c2csc(Nc3ccccc3C(F)(F)F)n2)cc1 [Compound 17] | 71 µM |  |
| CC(C)C(=O)Nc1ccc(-c2csc(Nc3cccc(F)c3)n2)cc1 [Compound 12] | 34 µM |  |
| CC(=O)Nc1ccc(-c2csc(NC(=O)c3ccccc3)n2)cc1 [Compound 6] |  | not cytotoxic |
| CCC(=O)Nc1ccc(-c2csc(Nc3cccc(F)c3)n2)cc1 [Compound 11, N-[4-[2-(3-fluoroanilino)thiazol-4-yl]phenyl]propanamide] | 38 µM |  |
| CC(=O)Nc1ccc(-c2csc(Nc3ccccc3C)n2)cc1 [Compound 14] | 59 µM |  |
| O=C(Nc1ccc(-c2csc(Nc3cccc(F)c3)n2)cc1)C1CC1 [Compound 13] | 38 µM |  |
| CC(=O)Nc1ccc(-c2csc(Nc3cccc(Cl)c3)n2)cc1 [Compound 20] | 19 µM |  |
| COc1cccc(Nc2nc(-c3ccc(NC(C)=O)cc3)cs2)c1 [Compound 22] | 43 µM |  |
| CC(=O)Nc1ccc(-c2csc(Nc3ccccc3)n2)cc1 [Compound 4] | 48 µM |  |
| CC(=O)Nc1ccc(-c2csc(Nc3ccc(F)cc3)n2)cc1 [Compound 10] | > 80 µM |  |
| CC(=O)Nc1ccc(-c2csc(Nc3cccc(O)c3)n2)cc1 [Compound 21] | 50 µM |  |
| CC(=O)Nc1ccc(-c2csc(Nc3ccccc3F)n2)cc1 [Compound 8] | > 80 µM |  |
| CC(=O)Nc1ccc(-c2csc(Nc3cccc(C)c3)n2)cc1 [Compound 15] | 37 µM |  |
| CC(=O)Nc1ccc(-c2csc(Nc3ccc(C(F)(F)F)cc3)n2)cc1 [Compound 19] |  | abrogated activity |

Reference: PMC9324959 (Angewandte Chemie (International Ed. in English), 2022)
